# Assay outcomes: PubChem, Johns Hopkins Ion Channel Center
# The list is not random: actives were taken first. Their share in the collection is about 2.9%.
# TRPC4 PAM: allosteric potentiators of mouse TRPC4 channel | Q9QUQ5 | HEK293 TRPC4beta/mu-opioid, DAMGO EC20, Fluo-4 Ca2+ flux; hits give high values | B-score at 10 µM | 310,000 tested, 0.42% active | AID 2227;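 active = B-score of calcium response area above 5 SD of library B-scores, with initial fluorescence ratio within 5 SD of library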
# Kir21 inh: inhibitors of mouse Kir2.1 inward-rectifier potassium channel | 310,000 tested, 0.85% active | B-score at 10 µM | P35561 | HEK293-Kir2.1, FluxOR thallium flux fluorescence; hits give low values;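 active = fluorescence ratio B-score at or below minus 3 SD of library scores, with starting-brightness B-score within 2 SD, cut at about -4.2 in these data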;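 note: channel flux triggered by added potassium and thallium sulfate stimulus; B-score of peak minus minimum fluorescence over baseline after thallium stimulus; more negative B-score means stronger Kir2.1 block with less thallium influx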
# Target sequence (P35561 whole entry, looked up): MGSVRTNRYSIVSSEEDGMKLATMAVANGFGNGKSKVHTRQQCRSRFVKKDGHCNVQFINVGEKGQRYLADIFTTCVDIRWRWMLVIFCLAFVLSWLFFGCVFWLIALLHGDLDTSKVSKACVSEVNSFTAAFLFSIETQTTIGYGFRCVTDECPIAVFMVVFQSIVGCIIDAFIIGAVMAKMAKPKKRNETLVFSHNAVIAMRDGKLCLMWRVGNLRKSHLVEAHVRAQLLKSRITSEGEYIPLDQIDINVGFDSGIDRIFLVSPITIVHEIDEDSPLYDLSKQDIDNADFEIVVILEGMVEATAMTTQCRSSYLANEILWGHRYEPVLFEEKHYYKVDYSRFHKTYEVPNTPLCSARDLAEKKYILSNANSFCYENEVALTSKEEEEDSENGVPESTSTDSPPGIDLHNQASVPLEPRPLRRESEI
# TRPC4 block: TRPC4 (mouse) channel inhibition. Q9QUQ5. HEK293 TRPC4beta/mu-opioid, DAMGO-evoked Fluo4 calcium flux; hits give low values. B-score at 10 µM. 300,000 tested, 0.39% active. AID 2247;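 active = B-score over 3 SD under the library average, no early fluorescence shift, positive overall ratio signal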
#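 Assay system: TRPC4beta/mu-opioid receptor HEK293 cell line; compound dosing: single concentration per test compound; detection: Fluo4 Ca2+ flux fluorescence; evaluation: per-well B score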
# TRPC4 act: TRPC4 (mouse) channel activation. 310,000 tested, 0.49% active. HEK293 TRPC4beta/mu-opioid, Fluo4 calcium fluorescence; hits give high values. B-score at 10 µM;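 active = B-score above 5 SD of library B-scores, and initial fluorescence ratio not above library mean plus 5 SD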;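 note: positive B-score marks a calcium rise read as TRPC4 activation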
#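 Assay system – TRPC4beta and mu-opioid receptor HEK293 stable cells · Measured by – Fluo4 fluorescence, kinetic · Schedule – dye loading 45 min room temperature, 110 s kinetic read · Read-out – B-scored integrated calcium fluorescence ratio · Controls – buffer and maximal DAMGO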
# TRPC6 act: mouse TRPC6 channel activation | Q61143 | HEK293-TRPC6 membrane potential dye fluorescence; hits give high values | B-score at 10 µM | 310,000 tested, 0.13% active | AID 2550;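 active = B-score of the integrated fluorescence ratio above library mean plus 3 SD, and starting fluorescence ratio within library mean plus 5 SD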;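 note: higher score means more depolarization so channel activation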
# TRPC6 inhibitor: blocks the mouse TRPC6 cation channel; Q61143; HEK293-TRPC6, membrane potential dye, ACh-evoked depolarization; hits give low values; B-score at 10 µM; 310,000 tested, 1.1% active; AID 2553;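 active = B-score under library mean minus 3 SD, initial fluorescence not abnormally high, positive integrated signal ratio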;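 note: B-score derived from integrated fluorescence ratio over the kinetic read; more negative B-score means stronger inhibition of depolarization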
# hERG ctr: hERG (human) inhibition as Kir2.1 counter-screen; inhibition, % at 10 µM; shares compounds with Kir21 inh; hERG-expressing cells, thallium flux; 320 tested, 20% active;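 note: host cells are CHO cells stably expressing hERG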
# KCNK9 spec: human KCNK9 off-target activity of Kir2.1 blockers; shares compounds with Kir21 inh; KCNK9-expressing cells, ion flux inhibition; inhibition, % at 10 µM; 320 tested, 5% active; AID 2329
# Kir21 ephys inh: inhibitors of mouse Kir2.1 potassium channel. 320 tested, 71% active. Kir2.1 cells, automated patch-clamp current inhibition. AID 463252. inhibition, % at 25 µM. shares compounds with Kir21 inh
# Hits are given with their value; n = inactive. Unless noted, the rule behind the calls is not given here.
SMILES,TRPC4 PAM,Kir21 inh,TRPC4 block,TRPC4 act,TRPC6 act,TRPC6 inhibitor,others
CCN(c1nc(C)cc(OC)n1)S(=O)(=O)c1ccccc1,n,-6.6,n,n,n,n,
CCCCOC(=S)NC(=O)c1sc2ccccc2c1Cl,n,n,n,n,n,n,
Cc1onc(-c2c(Cl)cccc2Cl)c1/C(N)=N/OC(=O)C1CC1,n,n,n,n,n,n,
Cc1cc(/C=C2/C(=O)N(C)C(=S)N2C)ccc1N1CCCC1,n,n,n,n,n,n,
CN(C)C(CNC(=O)CCc1nc2cc(Cl)ccc2n(Cc2ccccc2)c1=O)c1ccccc1 (stereo unspecified),n,-6.4,n,n,n,n,hERG ctr=71%;KCNK9 spec=n;Kir21 ephys inh=n
COc1ccc(CNC/C=C/c2ccccc2)cc1,n,-12,n,n,n,n,hERG ctr=n;KCNK9 spec=n;Kir21 ephys inh=78%
CCOC(=O)c1ccc2c(c1)n(CC)c(C)[n+]2CC,n,n,n,n,n,n,
Cc1nn(Cc2ccccc2)c(Cl)c1C(=O)OC(C)C#N (stereo unspecified),n,n,n,n,n,n,
O=C(Oc1cccc(OC(=O)c2ccco2)c1)c1ccco1,n,-5.7,n,n,n,n,hERG ctr=n;KCNK9 spec=n;Kir21 ephys inh=n
CCOC(=O)C1CCCN(Cc2c(C(=O)N3CCCCC3)nc3c(C)cccn23)C1 (stereo unspecified),n,n,n,n,n,n,
NC(=O)CSc1nnc(-c2cccc(S(=O)(=O)N3CCOCC3)c2)n1C1CCCCCC1,n,n,n,n,n,n,
CCOC(=O)c1nnn2c1nc(N1CCCCC1)c1ccccc12,n,n,n,n,n,n,
O=C(CSc1n[nH]c(-c2ccccc2Cl)n1)NCc1cccc(C(=O)O)c1,n,n,n,n,n,n,
COc1cc(C2(c3ccc(O)c(OC)c3)C(=O)Nc3c(C)cc(Br)cc32)ccc1O,27,n,n,n,n,n,
O=C(CSc1nc2nn(-c3ccccc3)c(=O)c-2c2n1CCCCC2)NCCCc1ccccc1,n,n,n,n,n,n,
CCC(C)NS(=O)(=O)c1ccc(S(=O)(=O)N(CCc2ccc(OC)c(OC)c2)Cc2cccs2)cc1 (stereo unspecified),n,n,n,n,n,n,
N=c1c(C(=O)NC2CCCCC2)cc2c(=O)n3ccccc3nc2n1CC1CCCO1 (stereo unspecified),n,n,n,n,n,n,
O=[N+]([O-])c1ccc(NC(=S)N2CCc3ccccc3C2)cc1,n,n,-6,n,n,n,
Cc1cccc(C(=O)Nc2ccccc2C(=O)NCc2ccco2)c1,n,n,n,n,n,n,
Cc1cc(C)nc(NS(=O)(=O)c2ccc(NC(=O)c3ccc4c(c3)OCCO4)cc2)n1,n,n,n,n,n,n,
CC(C)(C)OC(=O)N1CCC[C@H]1c1nnc(SCc2ccc(Cl)cc2)o1,n,-7.48,n,n,n,n,
CCOC(=O)C(=CNc1ccc(NC2=NCC(C)(C)S2)cc1)C(=O)OCC,n,-7,n,n,n,n,hERG ctr=n;KCNK9 spec=n;Kir21 ephys inh=22%
CCOC(=O)C[C@H]1c2ccccc2S(=O)(=O)N1Cc1cccc(C(F)(F)F)c1,n,-4.5,n,n,n,n,
Cc1cc(=O)n(Cc2ccccc2)c2ccccc12,n,n,n,n,n,n,
Fc1ccc(-n2c(Cc3cccs3)n[nH]c2=S)cc1Cl,n,-4.2,n,n,n,n,
SMILES,TRPC4 PAM,Kir21 inh,TRPC4 block,TRPC4 act,TRPC6 act,TRPC6 inhibitor,others
CCn1c2ccccc2c2cc(NC(=O)CN3CCCC3)ccc21,28,n,n,n,n,n,
O=C(NN1C(=O)C2C3C=CC(C3)C2C1=O)c1ccccc1 (stereo unspecified),n,n,n,n,n,n,
c1ccc(CN2CCC(Nc3nc(-c4ccccc4)nc4ccccc34)CC2)cc1,n,n,n,n,n,-6.6,
COC(=O)c1c(C)oc(C)c1S(=O)(=O)NCc1ccc(Cl)cc1Cl,n,-5.13,n,n,n,n,
Cc1oc(-c2ccc(Cl)cc2)nc1CS(=O)CC(=O)NCCCN1CC(C)CC(C)C1 (stereo unspecified),n,n,n,54,n,n,
C=C1C(=O)C=C2CN(C(=O)c3ccccc3)[C@@](Cc3ccc(F)cc3)(C(=O)OC)[C@@H]12,n,-4.5,n,n,n,n,
CCOc1ccc(C(=O)CCN2CCCCCC2)cc1,n,n,n,n,n,n,
O=C(NCCc1ccccc1)c1cnc2ccccc2n1,16,n,n,n,n,n,
O=C(Nc1ccc2ccccc2c1)c1ccc(Cl)cc1Cl,n,n,n,n,n,n,
Cc1cc(-c2sccc2C)nc(-n2cccc2)n1,n,n,-6,n,n,n,
CSCc1ccc(C(=O)N2CCCC(Nc3ccc(F)cc3)C2)o1 (stereo unspecified),n,-5.7,n,n,n,n,hERG ctr=n;KCNK9 spec=n;Kir21 ephys inh=29%
COc1ccc(Cl)c(N2CCN(CCCNC(=O)Nc3ccc(C)cc3)CC2)c1,n,-6.3,n,n,n,n,hERG ctr=70%;KCNK9 spec=n;Kir21 ephys inh=4.8%
C=CCn1c(SCCN2CCCCC2)nc2c1c(=O)[nH]c(=O)n2C,40,n,n,n,n,n,
COc1ccc(CCNC(=O)COC(=O)C23CC4CC(CC(Br)(C4)C2)C3)cc1,n,n,n,n,n,n,
COc1ccc(CNCc2ccc(OC)c3ccccc23)cc1,n,-14,n,n,n,n,hERG ctr=n;KCNK9 spec=n;Kir21 ephys inh=8.1%
CCCN(CCC)C(=O)C1CC(=O)OC12CCCCC2 (stereo unspecified),n,n,n,n,n,n,
CC(=O)c1cccc(NC(=O)COC(=O)c2ccccc2C)c1,n,n,n,n,n,n,
Cc1cccc(N2CCN(C(=O)c3ccc(N4CCCC4=O)cc3)CC2C)c1 (stereo unspecified),n,n,n,n,n,n,
CC(=O)c1cccc(NC(=O)CN(C)Cc2ccc(OC(F)F)cc2)c1,n,n,n,n,n,n,
